Measured values pooled from the literature.
Lines come from different studies, so protocols differ.
CES1: Liver carboxylesterase 1 (CES1, Homo sapiens, UniProt P23141)
F2: Prothrombin (F2, Homo sapiens, UniProt P00734)
KCNH2: Voltage-gated inwardly rectifying potassium channel KCNH2 (KCNH2, Homo sapiens, UniProt Q12809)
gag-pol protease: Gag-Pol polyprotein, protease (gag-pol, Human immunodeficiency virus type 1 group M subtype B, UniProt P04585)
tlpQ: tlpQ (Pseudomonas aeruginosa, UniProt Q9I0I4)

SMILES	target	test	conditions	measurement	result
C=CCc1ccc(O)c(-c2cc(CC=C)ccc2O)c1	CES1	enzyme activity, inhibitor	–	IC50	0.39 µM
COCCC(=O)N[C@@H](CCC(N)=O)C(=O)N[C@@H](Cc1ccccc1)C(=O)N[C@@H](CCCNC(=N)N)C(=O)c1nc2ccccc2s1	F2	cell-free assay	–	Ki	> 10 µM
CN1CCC(CNc2ccc3ncc(-c4cccc(OC(F)(F)F)c4)n3n2)CC1	3',5'-cyclic-AMP phosphodiesterase 4D (PDE4D, Homo sapiens, UniProt Q08499)	enzyme activity, inhibitor	–	IC50	5.04 µM
O=c1c2cc(Cl)c(CO)cc2[nH]c(=S)n1Cc1cccnc1	KCNH2	ion current, inhibitor, patch clamp	pH 7.4	IC50	> 10 µM
COc1ccc(S(=O)(=O)N(CC(C)C)C[C@@H](O)[C@H](Cc2ccccc2)NC(=O)O[C@@H]2CCC[C@@]23CCO[C@@H](c2cc(OC)cc(OC)c2)C3)cc1	gag-pol protease	enzyme activity, inhibitor	–	Ki	0.0355 µM
CCOC(=O)c1ccc(OC(=O)CCCCCN=C(N)N)cc1	Kallikrein-14 (Homo sapiens, UniProt Q9P0G3)	enzyme activity, inhibitor	–	IC50	0.641 µM
Cn1c(=O)n(CCCCN2CCC3(CC2)OCc2ccccc23)c2ccccc21	Sodium-dependent dopamine transporter (Slc6a3, Rattus norvegicus, UniProt P23977)	ligand displacement, radioligand	cell membranes	Ki	0.311 µM
CC1=C(O)C(=O)C=C2C1=CC=C1[C@@]2(C)CC[C@@]2(C)[C@@H]3C[C@](C)(C(=O)O)CC[C@]3(C)CC[C@]12C	Aldo-keto reductase family 1 member B10 (AKR1B10, Homo sapiens, UniProt O60218)	binding, BLI	–	Kd	2.41 µM
COc1c2c(cc3c1-c1c(cc4c(c1OC)OCO4)C[C@H](C)[C@H](C)C3)OCO2	CES1	enzyme activity, inhibitor	–	IC50	1.4 µM
COc1ccc(S(=O)(=O)N(CC(C)C)C[C@@H](O)[C@H](Cc2ccccc2)NC(=O)O[C@@H]2CCC[C@@]23CCO[C@@H](c2ccccc2OC)C3)cc1	gag-pol protease	enzyme activity, inhibitor	–	Ki	0.0167 µM
O=c1c2cc(Cl)ccc2[nH]c(=S)n1Cc1cccnc1	KCNH2	ion current, inhibitor, patch clamp	pH 7.4	IC50	> 10 µM
NCCCCNCCCN	tlpQ	binding, ITC	–	Kd	0.12 µM
COc1ccc(S(=O)(=O)N(CC(C)C)C[C@@H](O)[C@H](Cc2ccccc2)NC(=O)O[C@H]2CCC[C@@]23CCO[C@@H](c2cccc(OC)c2)C3)cc1	gag-pol protease	enzyme activity, inhibitor	–	Ki	1.08 µM
CCOC(=O)N[C@@H](CCCNC(=N)N)C(=O)N[C@@H](CCC(N)=O)C(=O)N[C@@H](Cc1ccccc1)C(=O)N[C@@H](CCCNC(=N)N)C(=O)c1nc2ccccc2s1	F2	cell-free assay	–	Ki	> 10 µM
NCCc1c[nH]c2ccc(O)cc12	tlpQ	binding, ITC	–	Kd	> 1000 µM
